From PubChem
HDAC3 inh – inhibitors of human histone deacetylase 3; AID 2718; 320,000 tested, 0.15% active; recombinant HDAC3, fluorogenic peptide/trypsin coupled, fluorescence; O15379; inhibition, % at 8.3 µM; in the data active means inhibition above about 26%, passing the limit was not always enough; inconclusive means no clear call, values can overlap the other calls
Target sequence (O15379 whole entry, looked up): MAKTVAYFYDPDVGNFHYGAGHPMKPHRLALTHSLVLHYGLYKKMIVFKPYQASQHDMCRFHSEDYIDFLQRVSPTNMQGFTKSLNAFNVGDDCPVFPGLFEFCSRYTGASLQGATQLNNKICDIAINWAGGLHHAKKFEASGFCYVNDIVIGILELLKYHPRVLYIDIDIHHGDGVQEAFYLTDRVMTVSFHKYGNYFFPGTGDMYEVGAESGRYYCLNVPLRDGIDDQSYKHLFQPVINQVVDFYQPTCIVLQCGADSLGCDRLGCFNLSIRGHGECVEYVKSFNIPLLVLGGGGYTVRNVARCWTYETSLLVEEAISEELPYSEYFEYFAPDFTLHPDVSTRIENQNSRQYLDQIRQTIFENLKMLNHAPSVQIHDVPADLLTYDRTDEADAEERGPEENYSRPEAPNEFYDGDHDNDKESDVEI
T cruzi repl – T. cruzi replication inhibition; 300,000 tested, 1.4% active; inhibition, % (concentration not given with the values); AID 1885; T. cruzi beta-gal in NIH3T3, luminescence, 90 h;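 active means mean inhibition across valid replicates above about 55%, limit read from the data; inconclusive means mean below that limit but half or more replicates reach it; inactive means mean below it, under half of replicates reach it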;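 further: signal also drops with host cell toxicity which is not excluded here; 0% = plate median of DMSO wells and 100% = zero luminescence signal; higher percent means less beta-gal luminescence so fewer parasites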
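System: Mouse NIH/3T3 fibroblasts infected with β-gal-expressing T. cruzi Tulahuen C4 | Quantity: NIH/3T3 cells, 5,000 per well | Reagent: 5000 reporter trypomastigotes per well | Dosing: Compound pinned at 50 nL/well, DMSO | Schedule: 3 h host attachment, then at least 90 h co-culture | Detection: GalScreen luminescence, 60 min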
AI-2 QS mod – modulators of Vibrio harveyi AI-2 quorum sensing system; Vibrio harveyi JMH597 AI-2 luminescence/OD600 ratio, 9 h; stronger effect = lower value; strain lacks LuxN and CqsS sensors; 0 = neutral-control median; activity change, % at 7.5 µM; 300,000 tested, 0.4% active; AID 2094; in the data active means activity change below about -75%, passing the limit was not always enough; inconclusive means no clear call, values can overlap the other calls;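 further: luminescence divided by OD600 gain over 9 h not by final OD600 alone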
PolyA inhibitor – yeast polyadenylation inhibition; S. cerevisiae SKY197-pL101 polyadenylation reporter, beta-gal luminescence; efflux-impaired pdr1/pdr3 knockout yeast; score 100 = 6 SD above DMSO; activity score, % at 12 µM; 300,000 tested, 0.02% active;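 active means lowest replicate activity score at least 50, where 100 means six control SD above control mean; inconclusive means lowest score under 50 but half or more replicates reach 50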;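 further: yeast exposed to compound for 9 h at 30 °C; higher score means more reporter readthrough which indicates perturbed polyadenylation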
Efflux pump inh – antifungal efflux pump inhibition, Nile Red retention | S. cerevisiae Candida pump triplex | inhibition, % at 10 µM | 330,000 tested, 0.44% active | AID 485275;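 active means plate passing quality check with inhibition over a set limit, or well fluorescence over plate mean plus 4 SD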;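 further: Nile Red retained in pooled yeast measured as flow cytometry median fluorescence; 0% = buffer negative control and 100% = Enniatin B positive control; higher means more Nile Red kept so more efflux inhibition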
* = called active by the depositor; i = inactive; u = inconclusive; x = not tested or not shown. Shown are actives, neighbours in structure and some others; about 2.2% of the full set was active somewhere.

SMILES | HDAC3 inh | T cruzi repl | AI-2 QS mod | PolyA inhibitor | Efflux pump inh
CC1CC(C)CN(c2ncc3c(n2)CC(c2ccccc2Cl)CC3=O)C1 (stereo not drawn) | 0.3 | 32.3 | 1.0 | 0.8 | 0.2
Cc1ccc(-n2cc(CN(C)Cc3ncc[nH]3)c(-c3cccc(C)c3)n2)cc1 | -0.7 | 58.0* | 99.2 | 0.6 | 0.2
COc1ccc(-n2c(-c3ccc(Br)cc3)c[n+]3c2SC(C)C3)cc1 (stereo not drawn) | 9.8 | 89.6* | 11.2 | 6.2 | -0.1
COc1cc(NC(=O)CCN2CCN(C/C=C/c3ccccc3)CC2)cc(OC)c1 | 1.9 | 57.6* | -26.0 | 2.2 | -0.1
O=S1(=O)C=C(Oc2ccc(F)cc2)c2ccccc21 | -2.5 | -20.8 | -16.8 | 18.9 | 0.1
COC(=O)c1ccc(NC(=S)N(Cc2cccnc2)Cc2ccco2)cc1 | 7.3 | 72.6* | 35.1 | 1.8 | 0.1
C/C(=N/NC(N)=S)c1ccc(Br)s1 | -0.6 | 61.1* | -3.3 | -22.7 | -0.1
CCC(=O)Nc1ccc(C(=O)Cn2ncc(Cl)c(Cl)c2=O)cc1 | x | 49.5 | -29.6 | -5.0 | 0.0
C=CCc1c(C)nc(-c2ccccc2)nc1N/N=C/c1ccncc1 | 7.4 | 55.2* | 25.8 | 4.6 | 0.0
CCc1ccc(C(C)NC(=S)NC2CCCCC2)cc1 (stereo not drawn) | 6.4 | -3.8 | 5.0 | 1.3 | 0.1
N#CCCCc1cc2ccccc2cn1 | 5.5 | x | x | x | 0.2
COc1ccc2nc(-c3ccco3)c(-c3ccco3)nc2c1 | 5.7 | -10.4 | 33.4 | 2.7 | -0.1
COc1ccccc1N(CC(O)Cn1ccnc1C)S(=O)(=O)c1ccccc1 (stereo not drawn) | 7.1 | 1.1 | 6.4 | 3.7 | -0.3
C=CC[C@@H]1C=C(C)C[C@H](C)C[C@H](OC)[C@H]2O[C@@](O)(C(=O)C(=O)N3CCCC[C@H]3C(=O)O[C@H](/C(C)=C/[C@@H]3CC[C@@H](O)[C@H](OC)C3)[C@H](C)[C@@H](O)CC1=O)[C@H](C)C[C@@H]2OC | u | 13.7 | 4.2 | 8.9 | 1.1*
CN1CCN(c2nc(-c3ccco3)cc(C(F)(F)F)n2)CC1 | -0.9 | 27.1 | 10.9 | 0.3 | 0.1
c1ccc(-c2cn(-c3ccccc3)c3[n+]2CCS3)cc1 | -1.9 | 68.1* | -21.5 | 13.3 | 0.6
O=C(OCC(=O)N1CCC(c2ccccc2)=N1)c1ccc([N+](=O)[O-])s1 | 2.8 | 54.7* | u | 13.6 | 0.1
Cc1cccc(NC(=O)CCSc2nnc(Cc3ccccc3)o2)c1 | -0.7 | -7.3 | 19.5 | -6.4 | -0.1
O=C(OCc1cccc(F)c1)c1ccc2c(=O)n3c(nc2c1)CCC3 | x | u | 1.0 | 2.0 | 0.0
O=C(Nc1ccc(OC(F)F)c(Cl)c1)C(c1ccccc1)c1ccccc1 | 5.7 | 60.4* | 39.8 | 3.2 | 0.0
CC(C(=O)Nc1ccc(F)c(F)c1F)N(C)CC(=O)Nc1ccccc1Br (stereo not drawn) | 2.8 | 102.1* | 30.1 | 25.2 | 0.0
COc1ccc(/C=N/NC(N)=S)cc1 | x | -0.9 | 11.2 | -5.7 | -0.2
CN1CCN(c2ccc(C(F)(F)F)cc2NC(=O)Nc2ccccc2)CC1 | 7.6 | 50.5 | -7.3 | 5.1 | -0.2
Cc1cc(N=Nc2ccc(C)c(N=Nc3cc(C)c(N)cc3N)c2)c(N)cc1N | 1.2 | 14.0 | 27.3 | 17.8 | 0.0
CCOC(=O)c1c(-c2ccc(C)o2)csc1NC(=O)CSc1nnnn1-c1ccccc1 | 11.3 | 60.3* | 21.1 | -4.5 | 0.0
SMILES | HDAC3 inh | T cruzi repl | AI-2 QS mod | PolyA inhibitor | Efflux pump inh
Cc1ccc(S(=O)(=O)N2CCC(C(=O)OCCOc3cccc(C)c3)CC2)cc1 | 3.4 | x | x | x | -0.2
Cc1ccc(NC(C)C(=O)N/N=C/c2ccc([N+](=O)[O-])s2)cc1 (stereo not drawn) | -2.0 | 82.1* | 34.7 | -26.8 | 0.0
CCOc1ccc(-c2c[n+]3c(n2-c2ccccc2)CCCCC3)cc1 | 0.6 | 66.2* | 14.7 | 5.1 | 0.1
Cc1ccc(-c2nc(C(=O)NCCCN3CCOCC3)cc3c2[nH]c2ccccc23)cc1 | -12.9 | 56.6* | 2.3 | -0.7 | 0.6
Cc1cccc(S(=O)(=O)N/N=c2\sc3ccccc3n2C)c1 | 11.2 | -16.8 | 11.1 | 9.3 | -0.1
COc1ccc(C(Nc2ccccn2)c2c(NC(=O)c3ccco3)sc(C)c2C)cc1 (stereo not drawn) | 9.0 | 63.1* | 50.1 | -1.4 | 0.0
CC1(C)CC(N2CCCC2)=CC(=[N+]2CCCC2)C1 | 13.7 | 67.2* | 12.3 | 4.7 | -0.1
CCC(c1nnnn1CCc1ccccc1)N(Cc1ccco1)Cc1cc2c(C)ccc(C)c2[nH]c1=O (stereo not drawn) | -0.3 | 55.4* | 9.7 | -6.0 | -0.1
CCOc1ccc(CN2CCN(Cc3cccn3-c3cccnc3)CC2CCO)cc1 (stereo not drawn) | 1.7 | 59.9* | 29.8 | -4.1 | -0.1
O=C(NN1C(=O)/C(=C/C=C/c2ccco2)SC1=S)c1ccccc1O | 1.8 | -1.9 | 20.0 | 19.4 | 2.0*
O=C(CN1C(=O)CSc2ccccc21)NC1CCCC1 | 1.1 | -14.9 | 5.7 | -2.8 | -0.1
O=C(CC(=O)Nc1ccccc1F)Nc1ccccc1F | 3.4 | 10.4 | 6.8 | -14.8 | -0.1
O=C(C(Cl)Cl)N1CCN(Cc2ccc3c(c2)OCO3)CC1 | 6.2 | 11.3 | 4.4 | -9.1 | 0.0
COc1cccc(CC2(CO)CCCN(Cc3cn(C)c4ccccc34)C2)c1 (stereo not drawn) | -4.3 | 64.7* | 6.2 | -8.9 | 0.1
CN(C)c1ccc(/C=C/c2ccc3ccccc3[n+]2C)cc1 | 16.7 | 60.0* | -92.4* | -14.3 | 28.8*
Cc1cc(C)c(OCC(=O)NCC2CCCO2)c(C)c1 (stereo not drawn) | -5.0 | -3.5 | 7.3 | -4.8 | 0.1
COc1ccc(-c2nn(C)c(=O)c3ccccc23)cc1NC(=O)Cn1nc(C)c2ccccc2c1=O | -3.2 | 73.6* | 24.3 | -6.0 | 0.2
CC(=O)Nc1cccc(C(=O)Nc2cccc3ncccc23)c1 | 7.6 | 3.3 | 14.4 | 23.5 | -0.2
Cc1cc(-n2c(C)cc(C(=O)CCl)c2C)no1 | -0.1 | 79.2* | 15.3 | -16.4 | 0.1
Cc1ccc(-c2nc(NCCCO)c3ccccc3n2)cc1 | -5.4 | 24.4 | 9.8 | -9.0 | 0.0
CN(C)CC/C=C1\c2ccccc2Sc2ccc(Cl)cc21 | -1.9 | 31.5 | 20.8 | 12.4 | -0.1
c1ccc2c(NCCc3c[nH]c4ccccc34)c3ccccc3nc2c1 | -3.9 | 63.4* | 57.4 | 15.4 | 0.1
Cc1c(C(=O)NCC2COc3ccccc3O2)oc2ccc(S(=O)(=O)N(C)C3CCCCC3)cc12 (stereo not drawn) | -5.7 | 74.9* | 18.1 | 4.3 | 0.2
COc1ccc(CN(C)CC(=O)c2c(N)n(Cc3ccccc3)c(=O)n(C)c2=O)c(OC)c1 | -2.8 | 58.8* | 23.5 | 0.9 | 0.0
NC1=C(Br)C(=O)c2ccccc2C1=O | x | -5.5 | -89.6* | 6.5 | -0.1
O=C(Nc1ccccc1)NC1CCN(Cc2c(F)cccc2Cl)CC1 | 2.5 | 9.2 | 21.1 | 1.5 | 0.0
